Screening data: PubChem, several laboratories
ATG4B inhibitor: ATG4B (human) cysteine protease inhibition | Q9Y4P1 | ATG4B cleavage of LC3-PLA2, NBD-HPC fluorescence, 1 h | inhibition, % at 8.33 µM | 340,000 compounds, 0.51% hits | AID 504462; in the data active = inhibition above about 40%
UCH37 DUB inh: blocks the human deubiquitinase UCH37 | Q9Y5K5 | purified proteasome/UCH37, Ub-AMC cleavage fluorescence | inhibition, % (no concentration beside the values) | 330,000 compounds, 0.33% hits | AID 588478;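 active = mean inhibition over replicate wells above about 20%, limit read from the data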
Target sequence (Q9Y5K5 whole entry, looked up): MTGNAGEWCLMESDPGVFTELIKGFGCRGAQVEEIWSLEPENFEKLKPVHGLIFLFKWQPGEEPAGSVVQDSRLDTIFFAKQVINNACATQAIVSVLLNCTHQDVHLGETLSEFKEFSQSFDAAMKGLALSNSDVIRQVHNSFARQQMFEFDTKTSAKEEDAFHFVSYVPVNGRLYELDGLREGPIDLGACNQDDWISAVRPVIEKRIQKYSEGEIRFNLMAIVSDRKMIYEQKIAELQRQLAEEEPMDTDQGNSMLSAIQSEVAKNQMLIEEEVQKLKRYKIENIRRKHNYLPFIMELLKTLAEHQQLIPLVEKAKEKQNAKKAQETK
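Schedule: 30 min plus 25 min, room temperature / Material: human UCH37 within purified proteasomes / Technique: AMC fluorescence intensity at 355/460 nm / Buffer or medium: pH 7.4 Tris-HCl (50 mM) with ovalbumin, ATP-MgCl2, DTT / Controls: wells without proteasome as full block, compound-free enzyme plus substrate as uninhibited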
Calb FLC: C. albicans growth modulation with fluconazole. C. albicans CaCi-2 (fluconazole-resistant clinical isolate) + fluconazole, Alamar Blue growth, 48 h. growth inhibition, % (no concentration beside the values). 300,000 compounds, 0.57% hits. AID 1979;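 active = growth inhibition above about 58% in most replicates, limit read from the data, passing the limit was not always enough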;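 also: all wells also contain fluconazole at 8 µg/ml as a sub-toxic cotreatment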
NLRP3 yeast inh: inhibitors of NALP3 inflammasome in yeast; 330,000 compounds, 0.39% hits; Yeast reconstituted NLRP3/ASC/caspase-1, beta-gal luminescence, 24 h; inhibition, % at 10 µM;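 active = inhibition of 50% or more; inactive = inhibition below 50%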
ALR inh: inhibitors of human sulfhydryl oxidase ALR; inhibition, % (no concentration beside the values); purified ALR, DTT oxidation, H2O2 HRP-luminol luminescence; 290,000 compounds, 3.8% hits; AID 485317; P55789;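 active = mean replicate inhibition above about 79%, with every replicate also reaching it, limit read from the data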
Target sequence (P55789 whole entry, looked up): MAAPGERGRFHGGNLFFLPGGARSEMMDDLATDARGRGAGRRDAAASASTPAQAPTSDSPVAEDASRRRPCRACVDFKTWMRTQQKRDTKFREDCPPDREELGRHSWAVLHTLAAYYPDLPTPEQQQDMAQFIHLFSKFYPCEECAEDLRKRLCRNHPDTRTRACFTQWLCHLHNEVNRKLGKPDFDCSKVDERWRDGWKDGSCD
NALP1 yeast inh: blocks the NALP1 inflammasome reconstituted in yeast; inhibition, % at 10 µM; 280,000 compounds, 0.61% hits; S. cerevisiae NALP1/ASC/caspase-1 growth, X-gal OD620, 72 h; AID 2071; in the data active = inhibition mostly above about 24%, no sharp cut-off; inactive = mostly below about 32%
A number is an active result; n = inactive; u = inconclusive; x = not tested or not shown. This is a sample that favours compounds with a hit; in the whole collection about 4.8% have one here.

SMILES | ATG4B inhibitor | UCH37 DUB inh | Calb FLC | NLRP3 yeast inh | ALR inh | NALP1 yeast inh
Cc1ccc(S(=O)(=O)Nc2nc(C)cc(NN=Cc3ccc(O)cc3)n2)cc1 | x | n | x | x | x | x
O=C(CC(=O)NN=Cc1ccc(C(=O)O)cc1)NCCc1ccccc1 | x | n | x | x | x | x
O=C(O)c1ccccc1Nc1ccccc1 | n | n | x | n | 99.1 | x
CCN(CC)CCNc1nc(-c2ccc(OC)cc2)c(-c2ccc(OC)cc2)s1 | n | n | n | n | 99 | n
Nc1cc(C(F)(F)F)ccc1Nc1ccccc1 | n | n | n | n | 97.6 | n
COc1cc(OC)cc(C(=O)NC(=S)Nc2cccnc2)c1 | n | n | n | n | n | n
CCOc1cc(/C=N/NC(=O)C2CCCC2)ccc1O | n | x | n | n | 99 | n
C(/C=C/c1ccccc1)=NN1CCN(Cc2ccccc2)CC1 | x | n | x | x | x | x
COc1ccc(S(=O)(=O)N2Cc3ccccc3CC2C(=O)Nc2ccc(O)cc2)cc1OC (configuration not stated) | n | n | n | n | 95 | n
CC(=O)COc1ccc2c3c(c(=O)oc2c1)CCCC3 | n | n | n | n | n | n
Cc1cc(-c2ccccc2)nc(NN=Cc2ccccc2F)n1 | x | n | x | x | x | x
COc1ccc(/C=N/Nc2cc(C)nc3ccc(OC)cc23)c(OC)c1 | n | x | n | n | 86 | n
Cc1ccc(S(=O)(=O)N(C)N=C/C=C/c2ccccc2)cc1 | x | n | x | x | x | x
CCOC(=O)C(=NNc1cccc(C(F)(F)F)c1)N1CCOCC1 | x | n | x | x | x | x
CCOCCCNC(=O)c1ccc(N(C)S(=O)(=O)c2ccc(OC)cc2)cc1 | n | n | 106 | n | n | n
CN1C(=O)C(CC(=O)O)S/C1=N\N=C\c1ccc(O)cc1O (configuration not stated) | n | x | n | n | 84.7 | n
CCOC(=O)C=c1sc(=Cc2ccc3cc(OC)ccc3c2)c(=O)n1CC(=O)NCc1ccc2c(c1)OCO2 | x | n | x | x | x | x
O=C(CSc1nnc(CNC(=O)c2ccccc2F)o1)c1ccc(Cl)cc1 | n | n | n | n | 99 | n
CCCCn1c(N=Cc2c[nH]c3ccccc23)nc2ccccc21 | x | n | x | x | x | x
Oc1c(Br)cc(Br)cc1CNc1cnc2ccccc2c1 | n | n | n | n | n | n
CCOC(=O)CSc1n[nH]c(NC(=O)c2cccc(C)c2)n1 | n | n | n | n | 97 | n
CCCNC(=O)NS(=O)(=O)c1ccc(Cl)cc1 | n | n | x | n | x | n
Cn1cc(C(c2ccccc2OCC(=O)O)c2cn(C)c3ccccc23)c2ccccc21 | n | n | n | n | 99 | n
Cc1nc2ccccn2c1C(=O)NNC(=S)Nc1ccc(Cl)cc1 | n | n | n | n | 87 | n
Cc1cc(NN=Cc2ccc(O)cc2)c2cccc(C)c2n1 | x | n | x | x | x | x
SMILES | ATG4B inhibitor | UCH37 DUB inh | Calb FLC | NLRP3 yeast inh | ALR inh | NALP1 yeast inh
COc1ccc(-c2nc3cnccn3c2Nc2ccc3c(c2)OCO3)cc1 | n | n | n | n | 87 | n
Cc1c(C(=O)c2ccc(F)cc2F)c2ccccn2c1CCC#N | n | x | n | n | x | n
COc1ccc(S(=O)(=O)Nc2ccc(O)c(Sc3ncn[nH]3)c2)cc1 | n | n | n | n | x | n
COc1cc(/C=C/C(=O)OCC(=O)NC2CCS(=O)(=O)C2)ccc1O (configuration not stated) | n | n | n | n | x | n
Cc1sc2nc(CSCC(=O)NC(C)(C)C)[nH]c(=O)c2c1C | n | n | n | n | 99 | n
Cc1nnsc1C(=O)NN=Cc1c(F)cccc1Cl | x | n | x | x | x | x
Cc1ccccc1-c1ccnc2[nH]n(-c3ccccc3)c(=O)c12 | n | n | 78.5 | n | n | n
CC1=C(CC[C@@H](C)CO)OC2CC3C4CCC5CC(O)CCC5(C)C4CC(=O)C3(C)C12 (some centres not stated) | n | n | 87 | n | n | x
O=C(CSC1=NS(=O)(=O)c2cc(F)ccc2N1)Nc1ccccc1 | n | n | n | n | x | x
O=C(NC(=S)Nc1ccc(F)c(Cl)c1)C1CC1 | n | n | n | n | n | n
O=C(Nc1ccccc1Oc1ccccc1)c1ccc(Br)o1 | n | n | n | n | n | n
COc1ccc(-c2cc(C3CCN(Cc4cccc(C(F)(F)F)c4)CC3)[nH]n2)cc1 | n | n | 70 | n | n | n
C/C(C=NNC(=O)CN1CCN(Cc2ccc(Cl)cc2)CC1)=C\c1ccco1 | x | n | x | x | x | x
O=C(NN=Cc1ccccc1O)c1cccc(C(F)(F)F)c1 | x | n | x | x | x | x
Cn1c(Cc2ccccc2)nnc1SCC(=O)c1ccc(Br)s1 | n | n | n | n | 83.4 | n
O=C(NN=Cc1ccncc1)c1cccc(NN=Cc2ccncc2)c1 | x | n | x | x | x | x
CCOC(=O)C1=C(C)NC(=O)CC1c1cc2c(cc1[N+](=O)[O-])OCO2 (configuration not stated) | n | n | n | n | 91 | n
C(=NNc1nn[nH]n1)c1ccccc1 | x | n | x | x | x | x
CCOc1cc(C=NNC(=O)c2ccc(NC(=O)CC)cc2)ccc1OC(=O)c1ccccc1 | x | n | x | x | x | x
CCc1ccc(NC(=O)CSc2nc(=O)n(CCCN3CCOCC3)c3c2CCCC3)cc1 | n | n | n | n | 98.2 | x
COc1ccc(C=NNC(=O)c2ccc3c(c2)NC(=O)C(C)(C)O3)cc1OC | x | n | x | x | x | x
C/C(C=Nn1c(COc2ccccc2)n[nH]c1=S)=C\c1ccco1 | x | n | x | x | x | x
Cc1nc2ccccc2c(=O)n1N=Cc1ccccc1Cl | x | n | x | x | x | x
N#C/C(=C/c1ccc(N2CCOCC2)o1)c1ccc(Br)cc1 | n | n | n | n | 92 | n
COc1ccccc1-n1c(-c2cc(-c3ccc(F)cc3)n[nH]2)n[nH]c1=S | n | n | u | n | 77 | n
SMILES | ATG4B inhibitor | UCH37 DUB inh | Calb FLC | NLRP3 yeast inh | ALR inh | NALP1 yeast inh
N#C/C(=C\c1ccc(O)c(O)c1)C(=O)N1CCc2ccccc21 | n | n | x | n | 99 | x
CCOC(=O)c1sc(NC(=O)CCN2CCCCCC2)c(C(=O)OCC)c1C | n | n | n | n | 97 | n
Cc1ccc(C)c(CSc2nnc([C@@H](N)C(C)C)o2)c1 | n | n | n | n | n | n
CN(C)CCCNC(=O)c1ccc(-c2nc(-c3ccc(Cl)cc3)cs2)cc1 | n | n | 100.4 | n | n | n
[O-]/C(=C(\C(=S)NCc1ccccc1)[n+]1ccccc1)c1ccc(Cl)cc1 | n | n | n | n | n | n
O=C(c1ccc(Cn2c(=O)[nH]c3ccccc3c2=O)cc1)N1CCN(c2ccc(F)cc2)CC1 | n | n | 63 | n | n | n
c1ccc(-c2ccc(-n3ccnc3)cc2)cc1 | n | n | n | n | n | n
COc1cc(/C=N/Nc2nc(Nc3ccc(C)cc3)nc(-n3nc(C)cc3C)n2)cc(OC)c1OC | n | x | n | n | n | 42
O=C(O)c1cc2c(N3CCC(Cc4ccccc4)CC3)ncnc2s1 | n | n | u | n | n | n
CCOC(=O)CSc1nnc(NCC(=O)OC(C)C)c(=O)[nH]1 | n | n | n | n | 97 | n
O=C(NN=Cc1ccc([N+](=O)[O-])o1)c1cccc(S(=O)(=O)N2CCOCC2)c1 | x | n | x | x | x | x
Cn1c(SCC(=O)Nc2ccccc2C(F)(F)F)nc2c(c1=O)SCC2 | n | n | n | n | n | n
O=C(CC1COc2ccccc2O1)NC1CCCCC1 (configuration not stated) | n | n | u | n | n | n
COc1ccc(S(=O)(=O)NN=C(C)c2cccc(NC(=O)c3ccccc3Cl)c2)cc1 | x | n | x | x | x | x
Oc1ccc(/C=N/NC(=S)NC2CC3CCC2C3)cc1 (configuration not stated) | n | x | n | n | 99 | n
Cc1cc2nc(CS)[nH]c2cc1C | n | n | n | n | 99 | n
COc1ccc(-c2csc(N(CC3CCCO3)C(=O)c3ccco3)n2)cc1 (configuration not stated) | n | n | 98.5 | n | x | n
